PubChem BioAssay
Calls of active or inactive are those of the source.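 Rule for the calls, unless noted: active = viability at or under a set limit in both replicates, limit being median viability minus 3 SD (cut at about 48% in these data, passing the limit was not always enough); inconclusive = at or under the limit in just one replicate; inactive = at or above the limit in both replicates.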

Experiments:
[1] = Her2 expression decrease, cell viability multiplex – SKBR3 breast tumor cells, AlphaScreen, ATP viability, primary screen (AID 461;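 active = Her2 level under about 52% in both replicate screens, with viability over 70% of control, limit read from the data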;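 for Her2 level: lower value means less Her2 protein in the cells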;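 for viability: percent of carrier control wells set as 100% viability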); settings: SKBR3 Her2 protein level, 18-24 h, measured here: SKBR3 viability, ATP luminescence, at 10 µM
[2] = biological target: Receptor tyrosine-protein kinase erbB-2 (Homo sapiens) (UniProt P04626); experiment: as above; settings: 18-24 h, at 10 µM, stronger effect = lower value
[3] = reduced viability of SK-BR-3 breast cancer cells – cell-based, 24 h, human, pilot screen (AID 572;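 active = viability at or below 10% of carrier control in both of two separate runs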;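 note: compound exposure lasted between 18 and 24 h rather than exactly 24 h; 100% = carrier-treated control wells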); settings: SK-BR-3 viability, CellTiter-Glo luminescence, at 10 µM, stronger effect = lower value
[4] = HUVEC growth inhibition – cell-based, human, primary screen (AID 575;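 active = viability at or below 30% in both replicate assays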;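 note: 100% = median of untreated cell wells with 0.1% DMSO on each plate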); settings: HUVEC proliferation, CellTiter-Glo luminescence, 72 h; at 10 µM; stronger effect = lower value
Summary of the method: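 Test system – primary HUVEC, no more than 12 passages · Dosing – one dose, 10 µM final, 0.1% DMSO · Times – 72 h treatment at 37 °C · Measured by – ATP-based CellTiter-Glo luminescent read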

[5] = H69AR cell proliferation blockers – human, duplicate replicates, primary screen (AID 580); settings: H69AR lung tumor cells viability, ATP luminescence, 72 h; at 10 µM; stronger effect = lower value;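 note: 100% = mean luminescence of untreated wells and 0% = no signal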
[6] = MRP1 drug-resistance reversers in H69AR cells – cell-based, doxorubicin co-treatment, pilot screen (AID 601;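 active = viability loss from added drug above about 55%, and viability with drug at most 40%, in both replicates, limit read from the data, passing the limit was not always enough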); settings: CellTiter-Glo, 72 h, at 10 µM; for differential viability (reversal): stronger effect = higher value
[7] = yeast transport mutant growth inhibition pilot in 384-well plates, post-Golgi transport modulator project (AID 636; in the data active = inhibition above about 31%); settings: absorbance 615 nm, about 18 h, stronger effect = higher value
[8] = growth suppression of yeast trafficking mutant, preliminary HTS, modulators of trafficking downstream of Golgi apparatus project, 1536-format plate, OD 615 nm (AID 637; in the data active = inhibition above about 30%); settings: yeast transport mutant growth, absorbance 615 nm, 18 h; stronger effect = higher value
[9] = H69AR cells + 2 uM doxorubicin, measured here: viability with 2 uM doxorubicin, stronger effect = lower value
[10] = H69AR cells, compound alone cytotoxicity

Sequence of Receptor tyrosine-protein kinase erbB-2 (Homo sapiens) (P04626 whole entry, looked up): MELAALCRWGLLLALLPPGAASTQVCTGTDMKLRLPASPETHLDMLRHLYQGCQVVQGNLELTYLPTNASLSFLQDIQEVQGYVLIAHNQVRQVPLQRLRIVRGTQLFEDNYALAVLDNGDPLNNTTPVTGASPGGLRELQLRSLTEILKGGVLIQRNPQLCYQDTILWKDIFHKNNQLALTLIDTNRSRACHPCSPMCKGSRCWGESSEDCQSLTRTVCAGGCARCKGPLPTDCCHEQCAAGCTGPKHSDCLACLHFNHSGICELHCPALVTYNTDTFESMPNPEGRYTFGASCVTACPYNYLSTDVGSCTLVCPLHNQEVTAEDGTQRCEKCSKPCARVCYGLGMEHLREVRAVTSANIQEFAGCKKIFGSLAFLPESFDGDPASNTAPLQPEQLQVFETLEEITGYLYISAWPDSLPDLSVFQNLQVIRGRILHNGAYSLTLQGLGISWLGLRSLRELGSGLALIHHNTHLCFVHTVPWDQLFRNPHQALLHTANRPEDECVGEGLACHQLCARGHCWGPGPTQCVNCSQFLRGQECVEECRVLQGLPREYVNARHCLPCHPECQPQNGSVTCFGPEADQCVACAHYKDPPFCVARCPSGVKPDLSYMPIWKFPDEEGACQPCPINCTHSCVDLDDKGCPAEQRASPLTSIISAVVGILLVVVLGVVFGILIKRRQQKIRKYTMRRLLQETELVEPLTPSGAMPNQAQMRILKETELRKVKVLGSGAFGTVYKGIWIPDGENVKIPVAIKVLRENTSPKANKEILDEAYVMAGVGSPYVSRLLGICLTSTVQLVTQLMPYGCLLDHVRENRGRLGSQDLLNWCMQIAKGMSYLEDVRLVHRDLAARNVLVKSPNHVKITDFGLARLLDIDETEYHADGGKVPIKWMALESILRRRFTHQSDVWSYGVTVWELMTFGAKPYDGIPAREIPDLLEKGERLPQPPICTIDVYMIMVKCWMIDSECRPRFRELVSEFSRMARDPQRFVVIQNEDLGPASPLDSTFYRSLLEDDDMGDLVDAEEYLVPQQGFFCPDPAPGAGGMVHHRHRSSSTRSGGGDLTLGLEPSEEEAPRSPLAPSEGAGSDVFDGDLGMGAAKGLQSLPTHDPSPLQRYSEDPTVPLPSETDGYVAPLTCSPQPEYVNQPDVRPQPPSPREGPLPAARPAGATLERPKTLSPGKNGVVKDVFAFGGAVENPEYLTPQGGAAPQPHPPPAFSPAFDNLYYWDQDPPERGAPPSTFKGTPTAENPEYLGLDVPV

Row | Compound | viability [1] [%] | Her2 level [2] | viability [3] | viability [4] | viability [5] | differential viability (reversal) ([6]; H69AR cells + 2 uM doxorubicin) | viability [6, 9] [%] | viability [6, 10] [%] | inhibition [7] | inhibition [8]
1 | Cc1nc2sc(C(c3ccco3)N3CCN(c4ccccc4F)CC3)c(O)n2n1 (stereo not given) | 97 | 85% (inactive) | 97% (inactive) | 101% (inactive) | 97.5% (inactive) | 7.17% (inactive) | 90.3 | 97.5 | -6.27% (inactive) | 0.95% (inactive)
2 | Cc1oc(-c2ccccc2F)nc1CS(=O)(=O)CC(=O)NCc1ccco1 | 116 | 124% (inactive) | 116% (inactive) | 85.9% (inactive) | 93.8% (inactive) | 7.03% (inactive) | 86.8 | 93.8 | -3.2% (inactive) | -2.62% (inactive)
3 | CCN(Cc1cc2cc(OC)ccc2[nH]c1=O)C(=O)Cc1ccc(OC)cc1 | 91 | 87.5% (inactive) | 91% (inactive) | 96.5% (inactive) | 88.2% (inactive) | 6.29% (inactive) | 81.9 | 88.2 | -0.66% (inactive) | -3.44% (inactive)
4 | CCc1ccccc1NC(=O)CCc1nc(-c2ccc(C)cc2)no1 | 95 | 71.5% (inactive) | 95% (inactive) | 83% (inactive) | 99.3% (inactive) | 3.1% (inactive) | 96.2 | 99.3 | -4.61% (inactive) | -3.67% (inactive)
5 | N#C/C(=C(/O)CN1CCOCC1)c1nc2ccccc2s1 | 89.5 | 145% (inactive) | 89.5% (inactive) | 99.3% (inactive) | 106% (inactive) | 5.77% (inactive) | 100 | 106 | 2.73% (inactive) | -13.8% (inactive)
6 | NC(=O)COC(=O)c1ccc(S(=O)(=O)N2CCCCCC2)cc1 | 93 | 104% (inactive) | 93% (inactive) | 92.8% (inactive) | 88% (inactive) | -2.85% (inactive) | 90.9 | 88 | -2.82% (inactive) | -7.67% (inactive)
7 | CCOc1ccccc1C1CC(=O)NC(SCC)=C1C#N (stereo not given) | 85.5 | 89% (inactive) | 85.5% (inactive) | 109% (inactive) | 97% (inactive) | 7.42% (inactive) | 89.6 | 97 | -6.08% (inactive) | -2.17% (inactive)
8 | O=C(c1cn(-c2ccccc2)nc1-c1cccs1)N1CCN(c2ccccn2)CC1 | 101 | 79.5% (inactive) | 101% (inactive) | 72.4% (inactive) | 45.1% (active) | -40% (inactive) | 85.1 | 45.1 | -3.29% (inactive) | -2.38% (inactive)
9 | CCOc1ccccc1C(=O)N1CCN(c2cccc(Cl)c2)CC1 | 118 | 80% (inactive) | 118% (inactive) | 23.3% (active) | 28.2% (active) | -35.7% (inactive) | 63.8 | 28.2 | -4.53% (inactive) | 1.15% (inactive)
10 | Cc1c(=O)n(OCc2ccccn2)c2ccccc2[n+]1[O-] | 84 | 76% (inactive) | 84% (inactive) | 105% (inactive) | 94.2% (inactive) | 8.18% (inactive) | 86 | 94.2 | -5.92% (inactive) | -1.27% (inactive)
11 | COC(=O)c1[nH]c2cc(OC)ccc2c1NC(=O)CN1CCOCC1 | 116 | 90.5% (inactive) | 116% (inactive) | 95% (inactive) | 94.3% (inactive) | 3.07% (inactive) | 91.3 | 94.3 | 0% (inactive) | -4.19% (inactive)
12 | CCOc1ccc(N2C(N)=NC(N)=NC2(C)C)cc1 | 92.5 | 85% (inactive) | 92.5% (inactive) | 101% (inactive) | 75.4% (inactive) | -26.6% (inactive) | 102 | 75.4 | -0.26% (inactive) | 12.1% (inactive)
13 | CCCN1CCN(CCCNC(=O)Cn2nc(-c3ccc(Cl)cc3)ccc2=O)CC1 | 86 | 93.5% (inactive) | 86% (inactive) | 104% (inactive) | 101% (inactive) | 10.3% (inactive) | 90.6 | 101 | -2.76% (inactive) | 2.42% (inactive)
14 | CCOc1ccccc1OCC(=O)Nc1nnc(COC)s1 | 89 | 103% (inactive) | 89% (inactive) | 99.5% (inactive) | 91.8% (inactive) | -1.57% (inactive) | 93.3 | 91.8 | -2.8% (inactive) | 10.7% (inactive)
15 | CC(=O)N1CCN=C1SCc1ccc(Br)cc1 | 93 | 97.5% (inactive) | 93% (inactive) | 71.9% (inactive) | 87% (inactive) | 3.28% (inactive) | 83.7 | 87 | -1.03% (inactive) | 9% (inactive)
16 | O=C(CSc1ncnc2c1cnn2Cc1ccccc1)Nc1ccc2c(c1)OCCO2 | 109 | 98.5% (inactive) | 109% (inactive) | 74.9% (inactive) | 56.1% (inactive) | -5.15% (inactive) | 61.3 | 56.1 | -4.68% (inactive) | -6.23% (inactive)
17 | O=C(CN1C(=O)CCSc2ccccc21)Nc1ccccc1 | 113 | 94% (inactive) | 113% (inactive) | 111% (inactive) | 104% (inactive) | 15.9% (inactive) | 88.2 | 104 | -7.67% (inactive) | -7.78% (inactive)
18 | CCOC(=O)c1[nH]c2ccccc2c1NC(=O)C(CC)CC | 98.5 | 99.5% (inactive) | 98.5% (inactive) | 80.8% (inactive) | 93.3% (inactive) | 13.9% (inactive) | 79.4 | 93.3 | -4.27% (inactive) | 5.5% (inactive)
19 | COc1ccc2c(C(F)(F)F)cc(=O)oc2c1C | 92 | 99.5% (inactive) | 92% (inactive) | 110% (inactive) | 99.8% (inactive) | 6.5% (inactive) | 93.3 | 99.8 | -4.67% (inactive) | 9.68% (inactive)
20 | O=C1CC(c2ccccc2)n2nc(NC(=O)c3ccccn3)nc2N1 (stereo not given) | 104 | 78% (inactive) | 104% (inactive) | 84.3% (inactive) | 66.2% (inactive) | -18.7% (inactive) | 84.9 | 66.2 | -4.59% (inactive) | 4.6% (inactive)
21 | COc1ccc(N2CCN(C(c3cccs3)C(C)NC(=O)c3ccco3)CC2)cc1 (stereo not given) | 90 | 76.5% (inactive) | 90% (inactive) | 82.1% (inactive) | 86.3% (inactive) | -4.01% (inactive) | 90.3 | 86.3 | -4.53% (inactive) | -0.16% (inactive)
22 | O=C(CN1CCN(c2cccc(Cl)c2)CC1)N1CCCC1 | 105 | 102% (inactive) | 105% (inactive) | 110% (inactive) | 78.8% (inactive) | -2.74% (inactive) | 81.5 | 78.8 | -6.75% (inactive) | -7.46% (inactive)
23 | COc1cccc(/C=N/n2c(C)nc3ccccc32)c1OC | 91 | 93.5% (inactive) | 91% (inactive) | 52.1% (inactive) | 91.9% (inactive) | 3.66% (inactive) | 88.3 | 91.9 | -2.4% (inactive) | -6.35% (inactive)
24 | O=c1c(-c2ccc(Br)cc2)coc2c(CN3CCOCC3)c(O)ccc12 | 85.5 | 80.5% (inactive) | 85.5% (inactive) | 101% (inactive) | 92.2% (inactive) | -4.24% (inactive) | 96.5 | 92.2 | -3.33% (inactive) | -2.22% (inactive)
25 | O=C(NCC(=O)N(c1ccc2c(c1)OCCO2)C(C(=O)NC1CCCC1)c1ccco1)c1ccco1 (stereo not given) | 92 | 102% (inactive) | 92% (inactive) | 97.2% (inactive) | 92.1% (inactive) | 13.4% (inactive) | 78.7 | 92.1 | -4.53% (inactive) | -9.05% (inactive)
26 | CCCNC(=O)c1ccccc1NC(=O)CN(c1ccccc1OCC)S(C)(=O)=O | 87 | 111% (inactive) | 87% (inactive) | 112% (inactive) | 98.1% (inactive) | 7.5% (inactive) | 90.6 | 98.1 | -0.13% (inactive) | -2.33% (inactive)
27 | CCC(c1nnnn1C(C)(C)C)N1CCN(C2CCCC2)CC1 (stereo not given) | 98.5 | 114% (inactive) | 98.5% (inactive) | 103% (inactive) | 107% (inactive) | 17.5% (inactive) | 89.3 | 107 | 1.2% (inactive) | 4.59% (inactive)
28 | COc1ccc(CC(NC(C)=O)C(=O)NC2CCN(c3nc(C)cc(C)c3C#N)CC2)c(OC)c1 (stereo not given) | 102 | 100% (inactive) | 102% (inactive) | 117% (inactive) | 104% (inactive) | -0.69% (inactive) | 105 | 104 | -0.41% (inactive) | 2.17% (inactive)
29 | COc1cc(Cl)c(C)cc1NC(=O)COC(=O)c1cnc(C)cn1 | 108 | 110% (inactive) | 108% (inactive) | 95.1% (inactive) | 97% (inactive) | -2.33% (inactive) | 99.3 | 97 | -4.25% (inactive) | -0.95% (inactive)
